# Results from ChEMBL document CHEMBL4689842, “EUbOPEN Chemogenomics Library wave 1” (2021).
# What was measured:
# Type in all cases: toxicity, cell-based
# Fibroblast [1] = assay: Multiplex assay against human fibroblast
# Method in brief: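 Per cents of healthy-nucleus cells form the tubulin, mitochondrial-mass and membrane-permeability phenotype values. Live cells were stained at seeding with Hoechst33342, BioTracker Green Microtubule Cytoskeleton Dye, MitoTracker Red and Annexin V Alexa Fluor 680. After compound addition they were imaged on a CQ1 microscope at 37°C and 5% CO2, and CellPathfinder machine-learning gating split them into Hoechst high-intensity objects or normal cells, normal cells into healthy, pyknosed or fragmented nuclei, and pyknosed cells into mitotic or apoptotic.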
# HEK-293T = assay: Incucyte cell viability with HEK293T; conditions: human, 10 µM, compound concentration 10 uM; further: filed as whole numbers so only -1 and 0 and 1 occur
# Fibroblast [2] = assay: Incucyte cell viability with human fibroblast; conditions: 10 µM, compound concentration 10 uM; further: filed as whole numbers so only -1 and 0 and 1 occur
# U2OS = assay: Incucyte cell viability with U2OS; conditions: human, 10 µM, compound concentration 10 uM; further: filed as whole numbers so only -1 and 0 and 1 occur
# [3] = 12 h, 1 µM, compound concentration 1 uM, replicate 1
# [4] = 12 h, 1 µM, compound concentration 1 uM, replicate 2
# [5] = 12 h, 10 µM, compound concentration 10 uM, replicate 1
# [6] = 12 h, 10 µM, compound concentration 10 uM, replicate 2
# [7] = 24 h, 1 µM, compound concentration 1 uM, replicate 1
# [8] = 24 h, 1 µM, compound concentration 1 uM, replicate 2
# [9] = 24 h, 10 µM, compound concentration 10 uM, replicate 1
# [10] = 24 h, 10 µM, compound concentration 10 uM, replicate 2
# [11] = 48 h, 1 µM, compound concentration 1 uM, replicate 1
# [12] = 48 h, 1 µM, compound concentration 1 uM, replicate 2
# [13] = 48 h, 10 µM, compound concentration 10 uM, replicate 1
# [14] = 48 h, 10 µM, compound concentration 10 uM, replicate 2
# [15] = 6 h, replicate number 1, timepoint 6 hours
# [16] = 12 h, replicate number 1, timepoint 12 hours
# [17] = 18 h, replicate number 1, timepoint 18 hours
# [18] = 24 h, replicate number 1, timepoint 24 hours
# [19] = 0 h, replicate number 2, timepoint 0 hours
compound,measurement,setting,value
CCCc1cc(C)[nH]c(=O)c1CNC(=O)c1cc(-c2ccc(N3CCN(C(C)C)CC3)nc2)cc2c1cnn2C(C)C,Population Apoptotic (%),Fibroblast [1]; [3],73%
same,Population Fragmented Nuclei (%),Fibroblast [1]; [3],26%
same,Population Healthy Nuclei (%),Fibroblast [1]; [3],41%
same,Population Hoechst High Intensity Objects (%),Fibroblast [1]; [3],22%
same,Population Membrane Permeable-Phenotype (%),Fibroblast [1]; [3],4%
same,Population Mitochondria Different-Phenotype (%),Fibroblast [1]; [3],32%
same,Population Mitotic Cells (%),Fibroblast [1]; [3],26%
same,Population Normal (%),Fibroblast [1]; [3],77%
same,Population Pyknosed Nuclei (%),Fibroblast [1]; [3],31%
same,Population Tubulin-Different-Phenotype (%),Fibroblast [1]; [3],52%
same,Total Cell Count,Fibroblast [1]; [3],77
same,Population Apoptotic (%),Fibroblast [1]; [4],20%
same,Population Fragmented Nuclei (%),Fibroblast [1]; [4],19%
same,Population Healthy Nuclei (%),Fibroblast [1]; [4],70%
same,Population Hoechst High Intensity Objects (%),Fibroblast [1]; [4],10%
same,Population Membrane Permeable-Phenotype (%),Fibroblast [1]; [4],8%
same,Population Mitochondria Different-Phenotype (%),Fibroblast [1]; [4],91%
same,Population Mitotic Cells (%),Fibroblast [1]; [4],80%
same,Population Normal (%),Fibroblast [1]; [4],89%
same,Population Pyknosed Nuclei (%),Fibroblast [1]; [4],9%
same,Population Tubulin-Different-Phenotype (%),Fibroblast [1]; [4],94%
same,Total Cell Count,Fibroblast [1]; [4],56
same,Population Apoptotic (%),Fibroblast [1]; [5],48%
same,Population Fragmented Nuclei (%),Fibroblast [1]; [5],24%
same,Population Healthy Nuclei (%),Fibroblast [1]; [5],32%
same,Population Hoechst High Intensity Objects (%),Fibroblast [1]; [5],29%
same,Population Membrane Permeable-Phenotype (%),Fibroblast [1]; [5],6%
same,Population Mitochondria Different-Phenotype (%),Fibroblast [1]; [5],21%
same,Population Mitotic Cells (%),Fibroblast [1]; [5],51%
same,Population Normal (%),Fibroblast [1]; [5],70%
same,Population Pyknosed Nuclei (%),Fibroblast [1]; [5],42%
same,Population Tubulin-Different-Phenotype (%),Fibroblast [1]; [5],69%
same,Total Cell Count,Fibroblast [1]; [5],143
same,Population Apoptotic (%),Fibroblast [1]; [6],85%
same,Population Fragmented Nuclei (%),Fibroblast [1]; [6],13%
same,Population Healthy Nuclei (%),Fibroblast [1]; [6],47%
same,Population Hoechst High Intensity Objects (%),Fibroblast [1]; [6],5%
same,Population Membrane Permeable-Phenotype (%),Fibroblast [1]; [6],79%
same,Population Mitochondria Different-Phenotype (%),Fibroblast [1]; [6],100%
same,Population Mitotic Cells (%),Fibroblast [1]; [6],14%
same,Population Normal (%),Fibroblast [1]; [6],94%
same,Population Pyknosed Nuclei (%),Fibroblast [1]; [6],38%
same,Population Tubulin-Different-Phenotype (%),Fibroblast [1]; [6],100%
same,Total Cell Count,Fibroblast [1]; [6],57
same,Population Apoptotic (%),Fibroblast [1]; [7],31%
same,Population Fragmented Nuclei (%),Fibroblast [1]; [7],30%
same,Population Healthy Nuclei (%),Fibroblast [1]; [7],47%
same,Population Hoechst High Intensity Objects (%),Fibroblast [1]; [7],16%
same,Population Membrane Permeable-Phenotype (%),Fibroblast [1]; [7],11%
same,Population Mitochondria Different-Phenotype (%),Fibroblast [1]; [7],20%
same,Population Mitotic Cells (%),Fibroblast [1]; [7],68%
same,Population Normal (%),Fibroblast [1]; [7],83%
same,Population Pyknosed Nuclei (%),Fibroblast [1]; [7],22%
same,Population Tubulin-Different-Phenotype (%),Fibroblast [1]; [7],85%
same,Total Cell Count,Fibroblast [1]; [7],86
same,Population Apoptotic (%),Fibroblast [1]; [8],33%
same,Population Fragmented Nuclei (%),Fibroblast [1]; [8],20%
same,Population Healthy Nuclei (%),Fibroblast [1]; [8],51%
same,Population Hoechst High Intensity Objects (%),Fibroblast [1]; [8],10%
same,Population Membrane Permeable-Phenotype (%),Fibroblast [1]; [8],10%
same,Population Mitochondria Different-Phenotype (%),Fibroblast [1]; [8],78%
same,Population Mitotic Cells (%),Fibroblast [1]; [8],66%
same,Population Normal (%),Fibroblast [1]; [8],90%
same,Population Pyknosed Nuclei (%),Fibroblast [1]; [8],27%
same,Population Tubulin-Different-Phenotype (%),Fibroblast [1]; [8],82%
same,Total Cell Count,Fibroblast [1]; [8],53
same,Population Apoptotic (%),Fibroblast [1]; [9],46%
same,Population Fragmented Nuclei (%),Fibroblast [1]; [9],21%
same,Population Healthy Nuclei (%),Fibroblast [1]; [9],43%
same,Population Hoechst High Intensity Objects (%),Fibroblast [1]; [9],25%
same,Population Membrane Permeable-Phenotype (%),Fibroblast [1]; [9],4%
same,Population Mitochondria Different-Phenotype (%),Fibroblast [1]; [9],37%
same,Population Mitotic Cells (%),Fibroblast [1]; [9],53%
same,Population Normal (%),Fibroblast [1]; [9],74%
same,Population Pyknosed Nuclei (%),Fibroblast [1]; [9],35%
same,Population Tubulin-Different-Phenotype (%),Fibroblast [1]; [9],59%
same,Total Cell Count,Fibroblast [1]; [9],199
same,Population Apoptotic (%),Fibroblast [1]; [10],91%
same,Population Fragmented Nuclei (%),Fibroblast [1]; [10],8%
same,Population Healthy Nuclei (%),Fibroblast [1]; [10],48%
same,Population Hoechst High Intensity Objects (%),Fibroblast [1]; [10],9%
same,Population Membrane Permeable-Phenotype (%),Fibroblast [1]; [10],85%
same,Population Mitochondria Different-Phenotype (%),Fibroblast [1]; [10],100%
same,Population Mitotic Cells (%),Fibroblast [1]; [10],8%
same,Population Normal (%),Fibroblast [1]; [10],90%
same,Population Pyknosed Nuclei (%),Fibroblast [1]; [10],42%
same,Population Tubulin-Different-Phenotype (%),Fibroblast [1]; [10],100%
same,Total Cell Count,Fibroblast [1]; [10],60
same,Population Apoptotic (%),Fibroblast [1]; [11],66%
same,Population Healthy Nuclei (%),Fibroblast [1]; [11],50%
same,Population Hoechst High Intensity Objects (%),Fibroblast [1]; [11],20%
same,Population Membrane Permeable-Phenotype (%),Fibroblast [1]; [11],7%
same,Population Mitochondria Different-Phenotype (%),Fibroblast [1]; [11],23%
same,Population Mitotic Cells (%),Fibroblast [1]; [11],33%
same,Population Normal (%),Fibroblast [1]; [11],79%
same,Population Pyknosed Nuclei (%),Fibroblast [1]; [11],15%
same,Population Tubulin-Different-Phenotype (%),Fibroblast [1]; [11],63%
same,Total Cell Count,Fibroblast [1]; [11],96
same,Population Apoptotic (%),Fibroblast [1]; [12],50%
same,Population Fragmented Nuclei (%),Fibroblast [1]; [12],34%
same,Population Healthy Nuclei (%),Fibroblast [1]; [12],63%
same,Population Hoechst High Intensity Objects (%),Fibroblast [1]; [12],10%
same,Population Membrane Permeable-Phenotype (%),Fibroblast [1]; [12],8%
same,Population Mitochondria Different-Phenotype (%),Fibroblast [1]; [12],10%
same,Population Mitotic Cells (%),Fibroblast [1]; [12],50%
same,Population Normal (%),Fibroblast [1]; [12],90%
same,Population Pyknosed Nuclei (%),Fibroblast [1]; [12],1%
same,Population Tubulin-Different-Phenotype (%),Fibroblast [1]; [12],73%
same,Total Cell Count,Fibroblast [1]; [12],120
same,Population Apoptotic (%),Fibroblast [1]; [13],77%
same,Population Fragmented Nuclei (%),Fibroblast [1]; [13],34%
same,Population Healthy Nuclei (%),Fibroblast [1]; [13],25%
same,Population Hoechst High Intensity Objects (%),Fibroblast [1]; [13],38%
same,Population Membrane Permeable-Phenotype (%),Fibroblast [1]; [13],5%
same,Population Mitochondria Different-Phenotype (%),Fibroblast [1]; [13],63%
same,Population Mitotic Cells (%),Fibroblast [1]; [13],22%
same,Population Normal (%),Fibroblast [1]; [13],61%
same,Population Pyknosed Nuclei (%),Fibroblast [1]; [13],40%
same,Population Tubulin-Different-Phenotype (%),Fibroblast [1]; [13],68%
same,Total Cell Count,Fibroblast [1]; [13],124
same,Population Apoptotic (%),Fibroblast [1]; [14],48%
same,Population Fragmented Nuclei (%),Fibroblast [1]; [14],22%
same,Population Healthy Nuclei (%),Fibroblast [1]; [14],41%
same,Population Hoechst High Intensity Objects (%),Fibroblast [1]; [14],54%
same,Population Membrane Permeable-Phenotype (%),Fibroblast [1]; [14],0%
same,Population Mitochondria Different-Phenotype (%),Fibroblast [1]; [14],42%
same,Population Mitotic Cells (%),Fibroblast [1]; [14],51%
same,Population Normal (%),Fibroblast [1]; [14],45%
same,Population Pyknosed Nuclei (%),Fibroblast [1]; [14],35%
same,Population Tubulin-Different-Phenotype (%),Fibroblast [1]; [14],63%
same,Total Cell Count,Fibroblast [1]; [14],202
same,Growth Rate,HEK-293T; [15],0
same,Growth Rate,HEK-293T; [16],0
same,Growth Rate,HEK-293T; [17],0
same,Growth Rate,HEK-293T; [18],0
same,Growth Rate,Fibroblast [2]; [19],0
same,Growth Rate,Fibroblast [2]; [15],0
same,Growth Rate,Fibroblast [2]; [16],0
same,Growth Rate,"Fibroblast [2]; 12 h, replicate number 2, timepoint 12 hours",1
same,Growth Rate,Fibroblast [2]; [17],0
same,Growth Rate,Fibroblast [2]; [18],0
same,Growth Rate,U2OS; [19],0
same,Growth Rate,U2OS; [15],1
same,Growth Rate,U2OS; [16],1
same,Growth Rate,U2OS; [17],0
same,Growth Rate,U2OS; [18],0
same,Growth Rate,"U2OS; 24 h, replicate number 2, timepoint 24 hours",1
